Laboratory results taken from ChEMBL document CHEMBL1806357, “A regioselective synthesis of some new pyrazol-1'-ylpyrazolo[1,5-a]pyrimidines in aqueous medium and their evaluation as antimicrobial agents” (2011).
In brackets after ≈: the same amount, converted by molar mass.

Experiments:
Escherichia coli [1] = assay: Antibacterial activity against Escherichia coli ATCC 8739 at 2 mg/ml after 24 hrs by agar-well diffusion technique; format: functional; settings: ATCC 8739, 24 h, read-out: DIZ
Outline: (§1)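 Agar-well diffusion used MHA seeded with 24 h cultures at 0.5 McFarland (1 × 10^6 CFU/ml). 100 µl of compound (2 mg/ml in DMSO, filter-sterilized) went into each 6 mm well. Plates were incubated upright at 37 ± 1 °C for 24 h, and the inhibition zone diameter was measured in mm. DMSO was the negative control. Values are the mean of three replicates.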

Pseudomonas aeruginosa [2] = assay: Antibacterial activity against Pseudomonas aeruginosa ATCC 25668 at 2 mg/ml after 24 hrs by agar-well diffusion technique; format: functional; settings: ATCC 25668, 24 h, read-out: DIZ; outline: as §1
Staphylococcus aureus [3] = assay: Antibacterial activity against Staphylococcus aureus ATCC 9144 at 2 mg/ml after 24 hrs by agar-well diffusion technique; format: functional; settings: ATCC 9144, 24 h, read-out: DIZ; outline: as §1
Bacillus cereus [4] = assay: Antibacterial activity against Bacillus cereus ATCC 11778 at 2 mg/ml after 24 hrs by agar-well diffusion technique; format: functional; settings: ATCC 11778, 24 h, read-out: DIZ; outline: as §1
Escherichia coli [5] = assay: Antibacterial activity against Escherichia coli ATCC 8739 after 24 hrs by broth microdilution method; format: functional
Pseudomonas aeruginosa [6] = assay: Antibacterial activity against Pseudomonas aeruginosa ATCC 25668 after 24 hrs by broth microdilution method; format: functional
Staphylococcus aureus [7] = assay: Antibacterial activity against Staphylococcus aureus ATCC 9144 after 24 hrs by broth microdilution method; format: functional
Bacillus cereus [8] = assay: Antibacterial activity against Bacillus cereus ATCC 11778 after 24 hrs by broth microdilution method; format: functional
Aspergillus terreus [9] = assay: Antifungal activity against Aspergillus terreus at 10 ug/ml after 7 days by poisoned food technique relative to control; format: functional
Outline: (§2)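 Poisoned food technique with soil-isolated fungi on PDA. Compound from a 1 mg/ml DMSO stock was added to molten agar at 40 ± 2 °C to give 10, 50, 100 or 200 µg/ml. A 6 mm mycelial disc from a 6-day culture was placed centrally, and plates were held at 28 ± 1 °C. Radial growth was measured after 7 days, and % inhibition was calculated against PDA/DMSO control, in triplicate.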

Aspergillus terreus [10] = assay: Antifungal activity against Aspergillus terreus at 50 ug/ml after 7 days by poisoned food technique relative to control; format: functional; outline: as §2
Aspergillus terreus [11] = assay: Antifungal activity against Aspergillus terreus at 100 ug/ml after 7 days by poisoned food technique relative to control; format: functional; outline: as §2
Aspergillus terreus [12] = assay: Antifungal activity against Aspergillus terreus at 200 ug/ml after 7 days by poisoned food technique relative to control; format: functional; outline: as §2
Alternaria alternata [13] = assay: Antifungal activity against Alternaria alternata at 10 ug/ml after 7 days by poisoned food technique relative to control; format: functional; outline: as §2
Alternaria alternata [14] = assay: Antifungal activity against Alternaria alternata at 50 ug/ml after 7 days by poisoned food technique relative to control; format: functional; outline: as §2
Alternaria alternata [15] = assay: Antifungal activity against Alternaria alternata at 100 ug/ml after 7 days by poisoned food technique relative to control; format: functional; outline: as §2
Alternaria alternata [16] = assay: Antifungal activity against Alternaria alternata at 200 ug/ml after 7 days by poisoned food technique relative to control; format: functional; outline: as §2
Fusarium oxysporum [17] = assay: Antifungal activity against Fusarium oxysporum at 10 ug/ml after 7 days by poisoned food technique relative to control; format: functional; outline: as §2
Fusarium oxysporum [18] = assay: Antifungal activity against Fusarium oxysporum at 50 ug/ml after 7 days by poisoned food technique relative to control; format: functional; outline: as §2
Fusarium oxysporum [19] = assay: Antifungal activity against Fusarium oxysporum at 100 ug/ml after 7 days by poisoned food technique relative to control; format: functional; outline: as §2
Fusarium oxysporum [20] = assay: Antifungal activity against Fusarium oxysporum at 200 ug/ml after 7 days by poisoned food technique relative to control; format: functional; outline: as §2
Helminthosporium [21] = assay: Antifungal activity against Helminthosporium sp. at 10 ug/ml after 7 days by poisoned food technique relative to control; format: functional; outline: as §2
Helminthosporium [22] = assay: Antifungal activity against Helminthosporium sp. at 50 ug/ml after 7 days by poisoned food technique relative to control; format: functional; outline: as §2
Helminthosporium [23] = assay: Antifungal activity against Helminthosporium sp. at 100 ug/ml after 7 days by poisoned food technique relative to control; format: functional; outline: as §2
Helminthosporium [24] = assay: Antifungal activity against Helminthosporium sp. at 200 ug/ml after 7 days by poisoned food technique relative to control; format: functional; outline: as §2
Escherichia coli [25] = assay: Antibacterial activity against Escherichia coli ATCC 8739 at 4 ug/ml after 24 hrs by agar-well diffusion technique; format: functional, organism-based
Outline: (§3)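 Agar-well diffusion. Bacteria were kept at 5–8 °C on Brain Heart Infusion agar. Inocula came from 24 h cultures adjusted to 0.5 McFarland (1 × 10^6 CFU/ml). 100 µl was seeded into 20 ml molten Mueller Hinton agar. 6 mm wells received 100 µl of sample, with gentamicin standard at 4 µg/ml and DMSO as negative control. Plates ran 24 h at 37 ± 1 °C; inhibition zone diameter in mm.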

Pseudomonas aeruginosa [26] = assay: Antibacterial activity against Pseudomonas aeruginosa ATCC 25668 at 4 ug/ml after 24 hrs by agar-well diffusion technique; format: functional, organism-based; outline: as §3
Staphylococcus aureus [27] = assay: Antibacterial activity against Staphylococcus aureus ATCC 9144 at 4 ug/ml after 24 hrs by agar-well diffusion technique; format: functional, organism-based; outline: as §3
Bacillus cereus [28] = assay: Antibacterial activity against Bacillus cereus ATCC 11778 at 4 ug/ml after 24 hrs by agar-well diffusion technique; format: functional, organism-based; outline: as §3
Escherichia coli [29] = assay: Antibacterial activity against Escherichia coli ATCC 8739 at 1 mg/ml after 24 hrs by agar-well diffusion technique; format: functional; settings: ATCC 8739, 24 h, read-out: DIZ
Pseudomonas aeruginosa [30] = assay: Antibacterial activity against Pseudomonas aeruginosa ATCC 25668 at 1 mg/ml after 24 hrs by agar-well diffusion technique; format: functional; settings: ATCC 25668, 24 h, read-out: DIZ
Staphylococcus aureus [31] = assay: Antibacterial activity against Staphylococcus aureus ATCC 9144 at 1 mg/ml after 24 hrs by agar-well diffusion technique; format: functional; settings: ATCC 9144, 24 h, read-out: DIZ
Bacillus cereus [32] = assay: Antibacterial activity against Bacillus cereus ATCC 11778 at 1 mg/ml after 24 hrs by agar-well diffusion technique; format: functional; settings: ATCC 11778, 24 h, read-out: DIZ

| Compound | zone of inhibition at 2000 µg/mL (Escherichia coli [1]) | zone of inhibition at 2000 µg/mL (Pseudomonas aeruginosa [2]) | zone of inhibition at 2000 µg/mL (Staphylococcus aureus [3]) | zone of inhibition at 2000 µg/mL (Bacillus cereus [4]) | MIC (Escherichia coli [5]; ATCC 8739, 24 h) | MIC (Pseudomonas aeruginosa [6]; ATCC 25668, 24 h) | MIC (Staphylococcus aureus [7]; ATCC 9144, 24 h) | MIC (Bacillus cereus [8]; ATCC 11778, 24 h) | Activity (Aspergillus terreus [9]) | Activity (Aspergillus terreus [10]) | Activity (Aspergillus terreus [11]) | Activity (Aspergillus terreus [12]) | Activity (Alternaria alternata [13]) | Activity (Alternaria alternata [14]) | Activity (Alternaria alternata [15]) | Activity (Alternaria alternata [16]) | Activity (Fusarium oxysporum [17]) | Activity (Fusarium oxysporum [18]) | Activity (Fusarium oxysporum [19]) | Activity (Fusarium oxysporum [20]) | other results |
| --- | --- | --- | --- | --- | --- | --- | --- | --- | --- | --- | --- | --- | --- | --- | --- | --- | --- | --- | --- | --- | --- |
| Cc1ccc(-c2cc(C)nn2-c2cc3nc(C)cc(-c4ccc(C)cc4)n3n2)cc1 | 10.5 mm | 8 mm | 8 mm | 8.5 mm | 50 µg/mL (≈ 127 µM) | 100 µg/mL (≈ 254 µM) | 100 µg/mL (≈ 254 µM) | 100 µg/mL (≈ 254 µM) |  |  |  |  |  |  |  |  |  |  |  |  |  |
| Cc1cc(-c2ccccc2)n2nc(-n3nc(C)cc3-c3ccccc3)cc2n1 | 8 mm | 7.5 mm | 8 mm | 8 mm | 200 µg/mL (≈ 547 µM) | > 200 µg/mL | 200 µg/mL (≈ 547 µM) | 200 µg/mL (≈ 547 µM) | 7.4% | 13.5% | 19.2% | 19.7% | 18.2% | 20.7% | 19.5% | 20.7% | 8.53% | 6.09% | 3.65% | 2.4% | Activity (Helminthosporium [21]): 0%; Activity (Helminthosporium [22]): 0%; Activity (Helminthosporium [23]): 0%; Activity (Helminthosporium [24]): 0% |
| GENTAMICIN |  |  |  |  |  |  |  |  |  |  |  |  |  |  |  |  |  |  |  |  | MIC (Escherichia coli [5]): 4 µg/mL; MIC (Pseudomonas aeruginosa [6]): 2 µg/mL; MIC (Staphylococcus aureus [7]): 2 µg/mL; MIC (Bacillus cereus [8]): 4 µg/mL; inhibition zone (IZ) (Escherichia coli [25]): 24 mm; inhibition zone (IZ) (Pseudomonas aeruginosa [26]): 12 mm; inhibition zone (IZ) (Staphylococcus aureus [27]): 14 mm; inhibition zone (IZ) (Bacillus cereus [28]): 14 mm |
| Cc1cc(-c2ccc(Cl)cc2)n2nc(-n3nc(C)cc3-c3ccc(Cl)cc3)cc2n1 | 13 mm | 10 mm | 9 mm | 13 mm | 25 µg/mL (≈ 57.6 µM) | 100 µg/mL (≈ 230 µM) | 100 µg/mL (≈ 230 µM) | 50 µg/mL (≈ 115 µM) | 0% | 0% | 2.5% | 12.5% | 0% | 0% | 0% | 0% | 1.63% | 3.27% | 9.8% | 16.3% | Activity (Helminthosporium [21]): 11.1%; Activity (Helminthosporium [22]): 15.5%; Activity (Helminthosporium [23]): 17.7%; Activity (Helminthosporium [24]): 36.6% |
| CC(=O)NC[C@H]1CN(c2ccc(N3CCOCC3)c(F)c2)C(=O)O1 [LINEZOLID] |  |  |  |  | > 100 µg/mL | > 100 µg/mL |  | > 100 µg/mL |  |  |  |  |  |  |  |  |  |  |  |  | zone of inhibition at 1000 µg/mL (Escherichia coli [29]): 12 mm; zone of inhibition at 1000 µg/mL (Pseudomonas aeruginosa [30]): 8.5 mm; zone of inhibition at 1000 µg/mL (Staphylococcus aureus [31]): 18 mm; zone of inhibition at 1000 µg/mL (Bacillus cereus [32]): 10 mm |
